Results reported in ChEMBL document CHEMBL3244174, “Synthesis and biological activity of some new furan quaternary salts” (J Med Chem, 1977).
Calls of active or inactive are those of the source. No cut-off for these calls is given here.

What was measured:
Candida albicans = assay: Antifungal activity against Candida albicans SKF 2270 assessed as growth inhibition by agar dilution method; format: functional
Cryptococcus neoformans = assay: Antifungal activity against Cryptococcus neoformans 103 assessed as growth inhibition by agar dilution method; format: functional
[1] = test system: Trichophyton mentagrophytes; assay: Antifungal activity against Trichophyton mentagrophytes A-280 USPHS assessed as growth inhibition by agar dilution method; format: functional
Trichophyton rubrum = assay: Antifungal activity against Trichophyton rubrum 252 CSTM assessed as growth inhibition by agar dilution method; format: functional
Microsporum canis = assay: Antifungal activity against Microsporum canis VM-200 USPHS assessed as growth inhibition by agar dilution method; format: functional
Nannizzia gypsea = assay: Antifungal activity against Microsporum gypseum 153 CSTM assessed as growth inhibition by agar dilution method; format: functional
Histoplasma capsulatum = assay: Antifungal activity against Histoplasma capsulatum RNSH Hi-70 1/2 assessed as growth inhibition by agar dilution method; format: functional
[2] = test system: Nippostrongylus brasiliensis; assay: Anthelmintic activity against larvae stage of Nippostrongylus brasiliensis infected in rat assessed as decrease in worm load at 250 mg/kg, po administered on day 8 post infection; format: functional, organism-based; parameters: dose 250 mg/kg
Outline: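 Young male rats (25–30 g, University of Freiburg strain), 3 per compound, infected with 500 infective larvae; single 250 mg/kg oral dose on day 8. Worm loads of treated and control groups compared; 90% deparasitization taken as active. Whitlock–Bliss technique as modified by Steward.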

Rodentolepis nana = assay: Anthelmintic activity against viable ova stage of Hymenolepis nana infected in rat assessed as decrease in intestinal worm load at 250 mg/kg, po measured on day 3; format: functional, organism-based; parameters: dose 250 mg/kg
Outline: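 Young male rats (25–30 g, University of Freiburg strain) infected with 200 viable ova, then given a single 250 mg/kg oral dose. Worms from each rat's small intestine collected and scored on day 3. A mean score of 0–10% of control taken as active.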

[3] = Acute toxicity in ip dosed mouse; format: organism-based; conditions: in vivo
Outline: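 Mice dosed intraperitoneally; LD50 determined.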

Staphylococcus aureus = assay: Antibacterial activity against Staphylococcus aureus ATCC 6538 assessed as growth inhibition after 24 hrs by dilution tube method; format: functional; conditions: ATCC 6538, 24 h
Outline: (§1)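 Broth tube dilution in Tryptone Soya Broth, duplicate tubes at each concentration. MIC (μg/ml) was the highest dilution preventing visible growth. Nitrofurantoin run under the same conditions.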

Enterococcus faecalis = assay: Antibacterial activity against Streptococcus faecalis ATCC 10541 assessed as growth inhibition after 24 hrs by dilution tube method; format: functional; conditions: ATCC 10541, 24 h; outline: as §1
Pseudomonas aeruginosa = assay: Antibacterial activity against Pseudomonas aeruginosa ATCC 10145 assessed as growth inhibition after 24 hrs by dilution tube method; format: functional; conditions: ATCC 10145, 24 h; outline: as §1
Klebsiella pneumoniae = assay: Antibacterial activity against Klebsiella pneumoniae ATCC 10031 assessed as growth inhibition after 24 hrs by dilution tube method; format: functional; conditions: ATCC 10031, 24 h; outline: as §1
Salmonella typhi = assay: Antibacterial activity against Salmonella typhi 115 assessed as growth inhibition after 24 hrs by dilution tube method; format: functional, Salmonella enterica subsp. enterica serovar Typhi; conditions: Salmonella enterica, 115, 24 h
Outline: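 Dilution tube method in Tryptone Soya Broth; MIC (μg/ml) taken as highest dilution preventing visible growth; duplicates at every concentration; nitrofurantoin reference run under same conditions.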

[4] = test system: Agrobacterium tumefaciens; assay: Antibacterial activity against Agrobacterium tumefaciens NRRL B-36 assessed as growth inhibition after 24 hrs by dilution tube method; format: functional; conditions: NRRL B-36, 24 h; outline: as §1
Escherichia coli = assay: Antibacterial activity against Escherichia coli 114 assessed as growth inhibition after 24 hrs by dilution tube method; format: functional; conditions: Escherichia coli, 114, 24 h; outline: as §1
[5] = test system: Mycobacterium tuberculosis; assay: Antibacterial activity against Mycobacterium tuberculosis H37Rv assessed as growth inhibition by serial dilution method; format: functional
Outline: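 M. tuberculosis H37Rv maintained on Lowenstein–Jensen medium; tested in Youman's medium by serial dilution.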

Compound	MIC (Candida albicans)	MIC (Cryptococcus neoformans)	MIC [1]	MIC (Trichophyton rubrum)	MIC (Microsporum canis)	MIC (Nannizzia gypsea)	MIC (Histoplasma capsulatum)	Activity [2]	Activity (Rodentolepis nana)	LD50 [3]	MIC (Staphylococcus aureus)	MIC (Enterococcus faecalis)	MIC (Pseudomonas aeruginosa)	MIC (Klebsiella pneumoniae)	MIC (Salmonella typhi)	MIC [4]	MIC (Escherichia coli)	MIC [5]
Cc1cc(OCCCCC[N+](C)(C)Cc2ccc(Br)o2)c(C(C)C)cc1Cl.[Br-]	> 200 µg/mL	10 µg/mL	100 µg/mL	> 200 µg/mL	100 µg/mL	> 200 µg/mL	100 µg/mL	inactive	inactive	37.5 mg/kg	2.5 µg/mL	5 µg/mL	2.5 µg/mL	2.5 µg/mL	50 µg/mL	10 µg/mL	100 µg/mL	10 µg/mL
Cc1cc(OCCCC[N+](C)(C)Cc2ccc(Br)o2)c(C(C)C)cc1Cl.[Br-]	50 µg/mL	25 µg/mL	50 µg/mL	> 200 µg/mL	75 µg/mL	50 µg/mL	> 200 µg/mL	inactive	inactive	25 mg/kg	2.5 µg/mL	7.5 µg/mL	2.5 µg/mL	2.5 µg/mL	> 200 µg/mL	25 µg/mL	> 200 µg/mL	7.5 µg/mL
C[N+](C)(CCCCCCOc1c(Br)cc(Br)cc1Br)Cc1ccc(Br)o1.[Br-]	> 200 µg/mL	25 µg/mL	> 200 µg/mL	> 200 µg/mL	100 µg/mL	> 200 µg/mL	25 µg/mL	inactive	inactive	25 mg/kg	2 µg/mL	5 µg/mL	1.5 µg/mL	1.5 µg/mL	50 µg/mL	7.5 µg/mL	100 µg/mL	10 µg/mL
Cc1cc(OCCCC[N+](C)(C)Cc2ccc([N+](=O)[O-])o2)c(C(C)C)cc1Cl.[Br-]	> 200 µg/mL	25 µg/mL	> 200 µg/mL	> 200 µg/mL	> 200 µg/mL	> 200 µg/mL	> 200 µg/mL	inactive	inactive	75 mg/kg	7.5 µg/mL	25 µg/mL	1.5 µg/mL	5 µg/mL	> 200 µg/mL	25 µg/mL	> 200 µg/mL	10 µg/mL
C[N+](C)(CCCCCCOc1c(Br)cc(Br)cc1Br)Cc1ccc([N+](=O)[O-])o1.[Br-]	> 200 µg/mL	100 µg/mL	> 200 µg/mL	100 µg/mL	100 µg/mL	100 µg/mL	25 µg/mL	inactive	inactive	75 mg/kg	10 µg/mL	25 µg/mL	2.5 µg/mL	5 µg/mL	100 µg/mL	25 µg/mL	200 µg/mL	10 µg/mL
C[N+](C)(CCCCOc1c(Br)cc(Br)cc1Br)Cc1ccc(Br)o1.[Br-]	> 200 µg/mL	25 µg/mL	> 200 µg/mL	> 200 µg/mL	> 200 µg/mL	> 200 µg/mL	50 µg/mL	inactive	inactive	37.5 mg/kg	5 µg/mL	25 µg/mL	5 µg/mL	7.5 µg/mL	100 µg/mL	50 µg/mL	> 200 µg/mL	50 µg/mL
C[N+](C)(CCCCCCCCOc1c(Br)cc(Br)cc1Br)Cc1ccc(Br)o1.[Br-]	> 200 µg/mL	4 µg/mL	> 200 µg/mL	> 200 µg/mL	> 200 µg/mL	> 200 µg/mL	> 200 µg/mL	–	–	–	3 µg/mL	4 µg/mL	2 µg/mL	4 µg/mL	> 200 µg/mL	7.5 µg/mL	> 200 µg/mL	50 µg/mL
C[N+](C)(CCCCCCCCCCCCCCOc1c(Br)cc(Br)cc1Br)Cc1ccc(Br)o1.Cc1ccc(S(=O)(=O)[O-])cc1	> 200 µg/mL	200 µg/mL	> 200 µg/mL	> 200 µg/mL	200 µg/mL	> 200 µg/mL	> 200 µg/mL	–	–	–	100 µg/mL	100 µg/mL	50 µg/mL	100 µg/mL	200 µg/mL	200 µg/mL	> 200 µg/mL	200 µg/mL
Cc1cc(OCCCCCCC[N+](C)(C)Cc2ccc([N+](=O)[O-])o2)c(C(C)C)cc1Cl.[Br-]	> 200 µg/mL	4 µg/mL	> 200 µg/mL	> 200 µg/mL	> 200 µg/mL	> 200 µg/mL	> 200 µg/mL	–	–	–	4 µg/mL	3 µg/mL	2 µg/mL	3 µg/mL	> 200 µg/mL	7.5 µg/mL	> 200 µg/mL	5 µg/mL
Cc1cc(OCCCCCCC[N+](C)(C)Cc2ccc(Br)o2)c(C(C)C)cc1Cl.[Br-]	50 µg/mL	25 µg/mL	> 200 µg/mL	> 200 µg/mL	> 200 µg/mL	> 200 µg/mL	> 200 µg/mL	–	–	–	10 µg/mL	7.5 µg/mL	3 µg/mL	7.5 µg/mL	> 200 µg/mL	7.5 µg/mL	> 200 µg/mL	7.5 µg/mL
C[N+](C)(CCCCCOc1c(Br)cc(Br)cc1Br)Cc1ccc(Br)o1.[Br-]	> 200 µg/mL	25 µg/mL	> 200 µg/mL	> 200 µg/mL	> 200 µg/mL	> 200 µg/mL	100 µg/mL	inactive	inactive	25 mg/kg	2 µg/mL	7.5 µg/mL	2 µg/mL	1.5 µg/mL	50 µg/mL	25 µg/mL	100 µg/mL	10 µg/mL
C[N+](C)(CCCCCCCCCCCCOc1c(Br)cc(Br)cc1Br)Cc1ccc(Br)o1.[Br-]	> 200 µg/mL	200 µg/mL	> 200 µg/mL	> 200 µg/mL	200 µg/mL	> 200 µg/mL	> 200 µg/mL	–	–	–	200 µg/mL	200 µg/mL	50 µg/mL	200 µg/mL	> 200 µg/mL	> 200 µg/mL	> 200 µg/mL	100 µg/mL
Cc1cc(OCCCCCCCC[N+](C)(C)Cc2ccc([N+](=O)[O-])o2)c(C(C)C)cc1Cl.[Br-]	> 200 µg/mL	4 µg/mL	> 200 µg/mL	> 200 µg/mL	> 200 µg/mL	> 200 µg/mL	> 200 µg/mL	–	–	–	2 µg/mL	3 µg/mL	1 µg/mL	2 µg/mL	> 200 µg/mL	4 µg/mL	> 200 µg/mL	7.5 µg/mL
Cc1cc(OCCCCC[N+](C)(C)Cc2ccc([N+](=O)[O-])o2)c(C(C)C)cc1Cl.[Br-]	> 200 µg/mL	25 µg/mL	> 200 µg/mL	100 µg/mL	100 µg/mL	100 µg/mL	100 µg/mL	inactive	inactive	50 mg/kg	10 µg/mL	10 µg/mL	2.5 µg/mL	2.5 µg/mL	50 µg/mL	25 µg/mL	> 200 µg/mL	5 µg/mL
C[N+](C)(CCCCOc1c(Br)cc(Br)cc1Br)Cc1ccc([N+](=O)[O-])o1.[Br-]	> 200 µg/mL	50 µg/mL	> 200 µg/mL	> 200 µg/mL	> 200 µg/mL	> 200 µg/mL	50 µg/mL	–	–	–	25 µg/mL	50 µg/mL	8 µg/mL	10 µg/mL	> 200 µg/mL	50 µg/mL	> 200 µg/mL	25 µg/mL
C[N+](C)(CCCCCCCCOc1c(Br)cc(Br)cc1Br)Cc1ccc([N+](=O)[O-])o1.[Br-]	> 200 µg/mL	4 µg/mL	> 200 µg/mL	> 200 µg/mL	> 200 µg/mL	> 200 µg/mL	> 200 µg/mL	–	–	–	4 µg/mL	4 µg/mL	2 µg/mL	2 µg/mL	> 200 µg/mL	10 µg/mL	> 200 µg/mL	7.5 µg/mL
